# TNAP act DEA: activators of human TNAP at intermediate phosphate acceptor | purified TNAP, CDP-star luminescence, 100 mM DEA, 30 min; stronger effect = higher value; scale: 0 levamisole-inhibited, 1 vehicle-only enzyme | activation factor at 20 µM | 64,000 tested, under 10 active;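 active means activation factor of at least 2 at 20 µM, relative to controls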
# ROCK2 blocker: ROCK2 (human) kinase inhibition; O75116; purified ROCK2, Kinase-Glo ATP depletion luminescence; inhibition, % at 6 µM; 60,000 tested, 0.35% active;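 active means inhibition above the screen-wide mean inhibition plus 3 SD, cut at about 18% in these data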;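 further: plate controls were DMSO wells for no effect and Y-27632 control wells after no-enzyme background subtraction for full effect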
# Hsp90 inh: displaces geldanamycin probe from tumor Hsp90. P07900. NCI-N417 lysate Hsp90, Cy3B-geldanamycin FP displacement. inhibition, % at 30 µM. 64,000 tested, 0.35% active;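 active means inhibition above 50%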;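 further: 0% = tracer plus lysate wells and 100% = tracer alone without lysate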
# PKA inh: blocks human protein kinase A activity; inhibition, % at 6 µM; PKA Kemptide phosphorylation, Kinase-Glo ATP luminescence; 65,000 tested, 0.1% active; P17612;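 active means inhibition above the screen-wide mean inhibition plus 3 SD, cut at about 21% in these data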
# HEK293 NFkB inh: inhibitors of the PMA/ionomycin-induced NF-kB reporter in HEK293 cells | 62,000 tested, 0.21% active | HEK-293 NF-kB luciferase reporter, luminescence | inhibition, % at 3 µM;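 active means inhibition above the mean of all tested compounds plus 3 SD, cut at about 40% in these data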;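 further: 0% = stimulated DMSO wells and 100% = 10 µM reference inhibitor 5653914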
#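 Signal: luciferase luminescence; Material: HEK-293 cells with stable firefly luciferase reporter driven by four HIV NF-kB elements; Probe or stimulus: PMA with ionomycin; Replication: tested once; Times: 1 h compound pretreatment, then 16 h stimulation at 37 °C, 5% CO2; Benchmarks: DMSO and 10 µM reference inhibitor; Evaluation: per-plate % inhibition versus controls.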
# JNK3 inh: inhibitors of human JNK3 kinase; purified JNK3 kinase activity, HTS; inhibition, % at 8 µM; 60,000 tested, 0.61% active; AID 746; in the data active means inhibition above about 17%;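 further: 0% = DMSO and 100% = reference inhibitor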
# Active calls of the source: *; nt = no result shown. A selection: hits, their analogues and other compounds. The true share with any hit is near 0.94%.
SMILES,TNAP act DEA,ROCK2 blocker,Hsp90 inh,PKA inh,HEK293 NFkB inh,JNK3 inh
N#Cc1c(-c2ccccc2)no[n+]1[O-],nt,nt,11,nt,nt,nt
O=C(O)CCCCCC[C@H]1C(=O)NC(=O)N1CC[C@@H](O)C1CCCCC1,nt,nt,2,nt,nt,nt
C[C@H](NC(=O)/C(C#N)=C/c1ccc(O)c(O)c1)c1ccccc1,nt,nt,75*,nt,nt,nt
O=c1c(O)c(-c2cc(O)c(O)c(O)c2)oc2cc(O)cc(O)c12,nt,nt,100*,nt,nt,nt
CCCn1nnc(NC(=O)COc2ccccc2Cl)n1,0.9,4,-1,-1,5,-10
COc1ccc2nccc(C)c2c1,nt,nt,-1,nt,nt,nt
C=CC[C@H](N)C(=O)O,nt,nt,-3,nt,nt,nt
CN=CC1=C(O)c2ccccc2C1=O,1,6,0,9,-4,5
COc1ccc(CC(=O)Nc2cc(C)ccn2)cc1,0.9,4,-1,5,-8,27*
Nc1ncnc2c1nc(Sc1ccc(Cl)cc1)n2C1OC2COP(=O)(O)O[C@@H]2[C@@H]1O (stereo partly drawn),nt,nt,3,nt,nt,nt
c1ccc2c(c1)[nH]c1nc(SCCN3CCOCC3)nnc12,1,8,-5,8,17,4
Cc1ccccc1OCC(O)Cn1c(NCCN(C)C)nc2c1c(=O)n(C)c(=O)n2C (stereo not drawn),0.9,-2,92*,5,16,-6
Cc1nc2c(OCc3ccccc3)cccn2c1CC#N,nt,nt,-2,nt,nt,nt
CC(C)OC(=O)CSc1nc2ccccc2s1,0.9,12,93*,11,9,2
COc1cc(CC(=O)Nc2sccc2C(N)=O)cc(OC)c1OC,0.9,3,-9,2,12,56*
CC1CCc2nc(N)c(C#N)c(-c3ccncc3)c2C1 (stereo not drawn),0.8,5,0,2,16,17*
O=C(NCc1nc2ccccc2[nH]1)c1ccco1,0.9,-4,-1,-8,10,6
Cc1ccc2c(c1)C(N1CCN(C)CC1)=Nc1cccnc1N2,nt,nt,0,nt,nt,nt
CC(=O)Nc1cc(OC(C)=O)c2nonc2c1OC(C)=O,0.9,84*,91*,12,-2,47*
Cc1ccc2[nH]c3c(N4CCCCCC4)ncnc3c2c1,0.9,8,-9,5,nt,-1
O=C1NC(=O)c2cc(NC(=O)C3CCCCC3)ccc21,0.9,18*,3,6,0,0
CCCCOc1ccc(C(=O)Nc2ccncc2)cc1,1,14,-1,12,9,3
COC(=O)c1ccc(Cn2cnc3ccccc3c2=O)cc1,1,nt,nt,7,4,nt
O=C1C(C2=C(O)c3ccccc3C2=O)=Nc2ccccc21,0.9,5,57*,2,7,3
Cc1cc(NC(=O)COC(=O)c2n[nH]c3ccccc23)no1,0.5,3,-4,10,9,23*
SMILES,TNAP act DEA,ROCK2 blocker,Hsp90 inh,PKA inh,HEK293 NFkB inh,JNK3 inh
CCOC(=O)c1ccc2[nH]c3c(c2c1)CCCCC3=O,0.9,6,1,15,-9,24*
NC1CONC1=O (stereo not drawn),nt,nt,-1,nt,nt,nt
CC1=NN(c2ccccc2)C(=O)C1,0.9,19*,-3,1,nt,7
CCOc1ccc(S(=O)(=O)Nc2cc(Sc3ncn[nH]3)c3oc(=O)sc3c2)cc1,1,3,54*,2,7,-3
CC(=O)c1ccc(NC(=O)CSc2nnc(Cc3cccn3C)n2-c2ccc(F)cc2)cc1,0.9,2,87*,3,17,3
Cc1cc(O)cc(O)c1-c1onc(C(F)(F)F)c1-c1cscn1,0.9,3,69*,12,-6,0
O=C(N1CCCC1)N1CCN(c2ncnc3c(-c4ccc(Cl)cc4)nsc23)CC1,0.9,4,0,13,-4,-1
Cc1cc(NC(=O)CSC2=Nc3ccccc3C3=NC(Cc4ccccc4)C(=O)N23)n[nH]1 (stereo not drawn),1,1,3,4,9,36*
CCN1C(=O)N(CC)C(O)(c2ccccc2)C1(O)c1ccccc1 (stereo not drawn),0.9,34*,1,-7,9,-3
Nc1cc(N)c(OCC(F)(F)F)cc1OCC(F)(F)F,0.9,0,89*,-8,17,-9
CCOc1ccc(S(=O)(=O)Nc2ccc3c(c2)OCO3)c2cccnc12,0.9,1,54*,0,4,6
CCCNc1ncnc2nc[nH]c12,1,16,-3,17,-8,4
Cc1ccc(Nc2cc(-n3nc(C)cc3C)ncn2)cc1,0.9,-2,-1,-5,1,30*
CCOc1ccc(C2/C(=C(\O)c3ccc(OC)c(OC)c3)C(=O)C(=O)N2c2cc(C)on2)cc1OC (stereo not drawn),0.9,0,-3,3,6,-2
Cc1cc(N2CCOCC2)c2c(N)c(C)cc(C)c2n1,1,19*,-1,10,9,-12
O=C(c1n[nH]c(=O)c2ccccc12)N1CCN(C2c3ccccc3-c3ccccc32)CC1,0.9,2,90*,-1,11,-3
COc1ccc(CCNc2c(C)c(C)nc3ncnn23)cc1,0.9,5,-1,4,46*,0
C[C@H](Cc1ccc(O)c(O)c1)[C@@H](C)Cc1ccc(O)c(O)c1,nt,nt,98*,nt,nt,nt
Cc1cccc2c(=O)oc(-c3ccc4c(c3)C(=O)N(CC3CCCO3)C4=O)nc12 (stereo not drawn),1,0,0,0,4,-6
O=C(CCN1CCN(c2ccccc2F)CC1)Nc1ccc2c(c1)OCO2,0.9,4,2,11,6,-3
COc1cc(C(=O)N2CCN(c3cccc(C)c3C)CC2)cc(OC)c1OC,1,4,0,5,35,-1
COc1cc(NCCC(=O)O)c2ncccc2c1,nt,nt,0,nt,nt,nt
CC(=O)O[C@H]1C(=O)[C@@]2(C)C([C@H](OC(=O)c3ccccc3)[C@]3(O)C[C@H](OC(=O)[C@H](O)[C@@H](NC(=O)c4ccccc4)c4ccccc4)C(C)=C1C3(C)C)[C@]1(OC(C)=O)CO[C@@H]1C[C@@H]2O (stereo partly drawn),nt,nt,2,nt,nt,nt
COc1ccc(COC(=O)C2=C(C)NC(=O)NC2c2ccc(O)c(OC)c2)cc1 (stereo not drawn),0.9,3,-3,8,15,27*
